According to ChEMBL document CHEMBL1133733, “Anilides of (R)-trifluoro-2-hydroxy-2-methylpropionic acid as inhibitors of pyruvate dehydrogenase kinase” (J Med Chem, 2000):
Each block holds one compound with its values, some of them ahead of it. Activity calls are given as the source filed them. No cut-off for these calls is given here.

Columns and labels:
Homo sapiens = species: Homo sapiens; test: Effective concentration in human fibroblasts for increased oxidation of lactate; assay type: functional, organism-based
In short: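 Human fibroblasts incubated with [14C]lactate; PDH complex activation read as conversion of [14C]lactate to 14CO2 (modified Ofenstein assay); EC50 (μM ± standard error).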

[1] = Tmax after oral dosing of 100 uM/Kg; assay type: ADME, organism-based; conditions: in vivo
In short: (§1)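 Plasma levels of parent drug profiled in rats after a single oral dose; t1/2, AUC (0–8 h), Tmax and Cmax derived from the plasma concentration–time profile.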

[2] = Area Under Curve after oral dosing of 100 uM/Kg; assay type: ADME; in short: as §1
[3] = Half-life after oral administration (100 uM/Kg); assay type: ADME, organism-based; conditions: in vivo; in short: as §1
[4] = Cmax after oral dosing of 100 umol/Kg; assay type: ADME, organism-based; set-up: dose 100 umol/Kg, route oral; conditions: in vivo; in short: as §1
[5] = biological target: T1, Pyruvate dehydrogenase kinase (Rattus norvegicus) (UniProt Q63065+A6IPZ9+Q64536+O54937); test: In vivo percent of control lactate in 24 hr fasted rats at 100 umol/kg oral dose after 2.5 hours; assay type: functional, organism-based
In short: (§2)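 Normal Sprague–Dawley rats, n = 6/group, fasted 24 h, then dosed orally (μmol/kg); blood lactate sampled at 2, 2.5 or 5 h postdose and expressed as percent of control; significance p < 0.05.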

[6] = biological target: T1, Pyruvate dehydrogenase kinase (Rattus norvegicus); test: In vivo percent of control lactate in 24 hr fasted rats at 100 umol/kg oral dose after 5 hours; assay type: functional, organism-based; in short: as §2
[7] = biological target: T1, Pyruvate dehydrogenase kinase (Rattus norvegicus); test: In vivo percent of control lactate in 24 hr fasted rats at 30 uM/kg oral dose; assay type: functional, organism-based; conditions: 30 umol/kg; in short: as §2
[8] = biological target: T1, Pyruvate dehydrogenase kinase (Rattus norvegicus); test: In vivo percent of control lactate in 24 hr fasted rats at 300 umol/kg oral dose after 2.5 hours; assay type: functional, organism-based; in short: as §2
[9] = biological target: T1, Pyruvate dehydrogenase kinase (Rattus norvegicus); test: In vivo percent of control lactate in 24 hr fasted rats at 300 umol/kg oral dose after 5 hours; assay type: functional, organism-based; in short: as §2
[10] = biological target: T1, Pyruvate dehydrogenase kinase (Rattus norvegicus); test: In vivo percent of control lactate in 24 hr fasted rats at 100 umol/kg oral dose; assay type: functional, organism-based; in short: as §2
[11] = biological target: Pyruvate dehydrogenase kinase (Homo sapiens) (UniProt Q15119+Q15120+Q16654+Q15118); test: In vitro inhibition of pyruvate dehydrogenase kinase (PDHK) in primary enzymatic assay; Inactive; assay type: protein assay; conditions: Sus scrofa
In short: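 Primary high-throughput enzymatic assay of PDH kinase inhibition using commercial porcine PDH complex; IC50 reported as μM ± standard error.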

[12] = biological target: T1, Pyruvate dehydrogenase kinase (Rattus norvegicus); test: In vivo percent of control lactate in 24 hr fasted rats at 10 uM/kg oral dose after 2.5 hours; assay type: functional, organism-based; in short: as §2
[13] = biological target: T1, Pyruvate dehydrogenase kinase (Rattus norvegicus); test: In vivo percent of control lactate in 24 hr fasted rats at 30 uM/kg oral dose after 2.5 hours; assay type: functional, organism-based; in short: as §2
[14] = biological target: T1, Pyruvate dehydrogenase kinase (Rattus norvegicus); test: In vivo percent of control lactate in 24 hr fasted rats at 250 umol/kg oral dose; assay type: functional, organism-based; in short: as §2
[15] = biological target: T1, Pyruvate dehydrogenase kinase (Rattus norvegicus); test: In vivo percent of control lactate in 24 hr fasted rats at 30 uM/kg oral dose after 5 hours; assay type: functional, organism-based; in short: as §2

SMILES: CC(=O)c1ccccc1NC(=O)C(C)(O)C(F)(F)F (stereo unspecified)
EC50 (Homo sapiens): 14 µM

Tmax [1]: 0.5 h | AUC [2]: 143 µM·h | half-life [3]: 4.6 h | Cmax [4]: 87.3 µM
SMILES: CC(O)(C(=O)Nc1cccc(C(=O)O)c1Cl)C(F)(F)F (stereo unspecified)

Control [5]: 64% | Control [6]: 84%
SMILES: C[C@@](O)(C(=O)Nc1ccc(S(=O)(=O)NCc2ccccn2)cc1Cl)C(F)(F)F

SMILES: CC(O)(C(=O)Nc1cccc(C(=O)c2ccccc2)c1Cl)C(F)(F)F (stereo unspecified)
EC50 (Homo sapiens): 11 µM

Control [7]: 101%
SMILES: C[C@@](O)(C(=O)Nc1ccc(C(=O)N[C@@H](Cc2ccc(-c3ccccc3)cc2)C(=O)O)cc1Cl)C(F)(F)F

SMILES: CC(O)(C(=O)Nc1ccccc1Cl)C(F)(F)F (stereo unspecified)
EC50 (Homo sapiens): 5.4 µM

Control [5]: 101% | Control [8]: 69% | Control [9]: 76% | Control [6]: 95%
SMILES: CC(C)CNS(=O)(=O)c1ccc(NC(=O)C(C)(C)O)c(Cl)c1

SMILES: CCCCCCNC(=O)c1ccc(NC(=O)C(C)(O)C(F)(F)F)c(Cl)c1 (stereo unspecified)
EC50 (Homo sapiens): 5.5 µM

Control [7]: 102%
SMILES: COC(=O)[C@H](Cc1c[nH]c2ccccc12)N(C)C(=O)c1ccc(NC(=O)[C@@](C)(O)C(F)(F)F)c(Cl)c1

SMILES: COc1ccc(NC(=O)C(C)(O)C(F)(F)F)cc1 (stereo unspecified)
EC50 (Homo sapiens): 43.1 µM

SMILES: CC(O)(C(=O)Nc1ccc(C(=O)c2ccccc2)cc1Cl)C(F)(F)F (stereo unspecified)
EC50 (Homo sapiens): 30 µM

Control [10]: 94%
SMILES: C[C@@](O)(C(=O)Nc1ccc(C(=O)NCCCCCC(=O)[O-])cc1Cl)C(F)(F)F.[Na+]

Control [10]: 88%
SMILES: C[C@@](O)(C(=O)Nc1ccc(C(=O)NCCCO)cc1Cl)C(F)(F)F

Control [5]: 124% | Control [6]: 69%
SMILES: C[C@@](O)(C(=O)Nc1ccc(S(=O)(=O)NCCc2ccc(F)cc2)cc1Cl)C(F)(F)F

NA [11]: inactive
SMILES: CC(O)(C(=O)Nc1ccccc1-c1ccccc1)C(F)(F)F (stereo unspecified)

Control [10]: 115%
SMILES: C[C@@](O)(C(=O)Nc1ccc(C(=O)N[C@@H](Cc2ccccc2)C(=O)[O-])cc1Cl)C(F)(F)F.[Na+]

Control [5]: 82% | Control [6]: 70%
SMILES: C[C@@](O)(C(=O)Nc1ccc(S(=O)(=O)N2CCC(N)C2)cc1Cl)C(F)(F)F (stereo partly specified)

NA [11]: inactive
SMILES: CC(O)(C(=O)Nc1cccc(C(F)(F)F)c1)C(F)(F)F (stereo unspecified)

Control [8]: 77%
SMILES: C[C@@](O)(C(=O)Nc1ccc(S(=O)(=O)N2CCNCC2)cc1Cl)C(F)(F)F

Control [12]: 100% | Control [5]: 69% | Control [6]: 60% | Control [13]: 83%
SMILES: CC(C)CNS(=O)(=O)c1ccc(NC(=O)[C@@](C)(O)C(F)(F)F)c(Cl)c1

NA [11]: inactive
SMILES: CCCCCCNC(=O)c1ccc(Cl)c(NC(=O)C(C)(O)C(F)(F)F)c1 (stereo unspecified)

Control [10]: 63%
SMILES: C[C@@](O)(C(=O)Nc1ccc(C(=O)N2CCN(c3ccccn3)CC2)cc1Cl)C(F)(F)F

SMILES: CC(O)(C(=O)Nc1cccc(C(=O)c2ccccc2)c1)C(F)(F)F (stereo unspecified)
EC50 (Homo sapiens): 10 µM

NA [11]: inactive
SMILES: CC(O)(C(=O)Nc1cc(C(=O)O)ccc1Cl)C(F)(F)F (stereo unspecified)

Control [7]: 114%
SMILES: CN(CCCO)C(=O)c1ccc(NC(=O)[C@@](C)(O)C(F)(F)F)c(Cl)c1

SMILES: C[C@@](O)(C(=O)Nc1ccc(C(=O)O)cc1Cl)C(F)(F)F
EC50 (Homo sapiens): 1.4 µM

SMILES: COC(=O)c1cccc(NC(=O)C(C)(O)C(F)(F)F)c1Cl (stereo unspecified)
EC50 (Homo sapiens): 13.8 µM

NA [11]: inactive
SMILES: COC(=O)c1ccc(Cl)c(NC(=O)C(C)(O)C(F)(F)F)c1 (stereo unspecified)

SMILES: CC(O)(C(=O)Nc1ccc(C(=O)N2CCCCC2)cc1Cl)C(F)(F)F (stereo unspecified)
EC50 (Homo sapiens): 0.71 µM

NA [11]: inactive
SMILES: Cc1cccc(C)c1NC(=O)C(C)(O)C(F)(F)F (stereo unspecified)

NA [11]: inactive
SMILES: COc1ccc(Cl)c(NC(=O)C(C)(O)C(F)(F)F)c1 (stereo unspecified)

Control [7]: 87%
SMILES: CC(C)[C@@H](C(=O)[O-])N(C)C(=O)c1ccc(NC(=O)[C@@](C)(O)C(F)(F)F)c(Cl)c1.[Na+]

Control [7]: 94%
SMILES: C[C@@H](C(=O)[O-])N(C)C(=O)c1ccc(NC(=O)[C@@](C)(O)C(F)(F)F)c(Cl)c1.[Na+]

Control [10]: 64%
SMILES: C[C@@](O)(C(=O)Nc1ccc(C(=O)N2CCOCC2)cc1Cl)C(F)(F)F

Control [5]: 72% | Control [6]: 70%
SMILES: CCOCCCNS(=O)(=O)c1ccc(NC(=O)[C@@](C)(O)C(F)(F)F)c(Cl)c1

Control [14]: 65%
SMILES: C[C@@](O)(C(=O)Nc1ccc(S(C)(=O)=O)cc1Cl)C(F)(F)F

Control [7]: 97%
SMILES: C[C@@](O)(C(=O)Nc1ccc(C(=O)N[C@@H](CCc2ccccc2)C(=O)O)cc1Cl)C(F)(F)F

NA [11]: inactive
SMILES: CC(O)(C(=O)Nc1cc(C(=O)c2ccccc2)ccc1Cl)C(F)(F)F (stereo unspecified)

NA [11]: inactive
SMILES: CC(O)(C(=O)Nc1cc(C(=O)N2CCCCC2)ccc1Cl)C(F)(F)F (stereo unspecified)

Control [5]: 76% | Control [6]: 62%
SMILES: C=CCNS(=O)(=O)c1ccc(NC(=O)[C@@](C)(O)C(F)(F)F)c(Cl)c1

Control [5]: 71% | Control [6]: 84%
SMILES: C[C@@](O)(C(=O)Nc1ccc(S(=O)(=O)NCCN2CCOCC2)cc1Cl)C(F)(F)F

Control [5]: 51% | Control [6]: 52% | Control [15]: 66% | Control [13]: 87%
SMILES: C[C@@](O)(C(=O)Nc1ccc(S(=O)(=O)NCCCN2CCCC2=O)cc1Cl)C(F)(F)F

Control [14]: 78%
SMILES: CC(O)(C(=O)Nc1ccc(C#N)cc1Cl)C(F)(F)F (stereo unspecified)
